Measurements reported in publication PMC3105124 (Brain research, 2011).
Read-outs that look alike come from different tables or passages of the source. Marks after values point to notes of the source that are not given here.

Columns and labels:
[1] = test system: L5/L6 spinal nerve ligated male Sprague Dawley rats; assay: Mechanical hypersensitivity; format: in vivo, rat; settings: for AUC, paw withdrawal threshold (mechanical): vehicle AUC=22.07 ± 3.02
[2] = test system: L5/L6 spinal nerve ligated male Sprague Dawley rats; assay: Thermal hypersensitivity; format: in vivo, rat; settings: for AUC, paw withdrawal latency (thermal): vehicle AUC=55.52 ± 2.74; for effect on thermal hyperalgesia compared to vehicle or post injury baseline: morphine (10 mg), all time-points and total AUC
male Sprague Dawley rats [3] = format: in vivo, rat
In short: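 CCK-8sulf (30 ng/0.5 μL, in water) went into the RVM 10 min before. Naloxone (10 mg/kg sc, saline) was given 20 min before. Radiant heat to the plantar hind paw gave withdrawal latency, compared with baseline.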

[4] = test system: sham-operated male Sprague Dawley rats; assay: Thermal paw withdrawal latency in sham-operated animals, intrathecal; format: in vivo, rat; settings: 45 min time point
In short: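 Sham rats had the L5/L6 nerves exposed without ligation, then 5–7 days recovery. An intrathecal catheter ending at the lumbar cord was placed under ketamine/xylazine, with 5–7 days recovery. Test compound in 33% EtOH/water was injected in 5 μL with a 9 μL saline flush. Radiant heat was focused on the ipsilateral hind paw, and latencies were read blinded every 15 min for 60 min. In crossovers, vehicle rats were redosed ≥5 h later.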

μ opioid receptor = settings: read-out: Ki at the μ opioid receptor; ref Agnes et al., 2008; cited from earlier work
[5] = target: human δ opioid receptor (hDOR) (Homo sapiens, UniProt P41143); settings: ref Agnes et al., 2008, cited from earlier work
[6] = target: rat μ opioid receptor (MOR) (Rattus norvegicus, UniProt P33535); settings: ref Agnes et al., 2008, cited from earlier work
male Sprague Dawley rats [7] = assay: Rotarod test for motor impairment or sedation, intrathecal; format: in vivo, rat; settings: 180 s cutoff
CCK-2 receptor = settings: read-out: Ki at the CCK-2 receptor; ref Agnes et al., 2008; cited from earlier work
[8] = test system: L5/L6 spinal nerve ligated male Sprague Dawley rats; format: in vivo, rat
delta opioid receptor = settings: ref Agnes et al., 2008; Hruby et al., 2003; cited from earlier work
CCK-1 receptor = settings: read-out: Ki at the CCK-1 receptor; ref Agnes et al., 2008; cited from earlier work
δ opioid receptor = settings: read-out: Ki at the δ opioid receptor; ref Agnes et al., 2008; cited from earlier work
mu opioid receptor = settings: ref Agnes et al., 2008; Hruby et al., 2003; cited from earlier work
[9] = 30 μg/5μL intrathecal (gabapentin 30 μg)

Chain of rat μ opioid receptor (MOR) (P33535 whole entry): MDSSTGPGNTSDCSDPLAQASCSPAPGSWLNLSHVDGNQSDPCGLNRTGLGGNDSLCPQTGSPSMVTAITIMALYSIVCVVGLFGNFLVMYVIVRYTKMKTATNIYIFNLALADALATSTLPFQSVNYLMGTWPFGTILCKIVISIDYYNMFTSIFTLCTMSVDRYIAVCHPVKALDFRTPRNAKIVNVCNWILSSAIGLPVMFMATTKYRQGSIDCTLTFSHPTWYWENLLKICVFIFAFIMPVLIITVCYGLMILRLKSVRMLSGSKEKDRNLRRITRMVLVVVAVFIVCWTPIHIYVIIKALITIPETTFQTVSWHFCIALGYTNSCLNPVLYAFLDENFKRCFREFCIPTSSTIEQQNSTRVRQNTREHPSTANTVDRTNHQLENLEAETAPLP
Chain of human δ opioid receptor (hDOR) (P41143 whole entry): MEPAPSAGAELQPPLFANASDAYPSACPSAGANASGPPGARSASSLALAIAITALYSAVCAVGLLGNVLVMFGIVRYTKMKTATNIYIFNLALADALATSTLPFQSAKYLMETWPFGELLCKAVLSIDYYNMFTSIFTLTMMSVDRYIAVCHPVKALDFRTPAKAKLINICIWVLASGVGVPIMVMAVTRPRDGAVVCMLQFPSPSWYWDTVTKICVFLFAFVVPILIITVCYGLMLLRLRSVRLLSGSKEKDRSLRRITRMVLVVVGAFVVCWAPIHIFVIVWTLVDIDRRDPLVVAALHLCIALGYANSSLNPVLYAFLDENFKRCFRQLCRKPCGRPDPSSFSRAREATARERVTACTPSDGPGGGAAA

Compound: NCC1(CC(=O)O)CCCCC1 [gabapentin, reference compound]
- AUC, paw withdrawal threshold (mechanical) [1, 9]: 25.97 ± 6.68
- AUC, paw withdrawal latency (thermal) ([2]; gabapentin (30 mg) intrathecal): 104.72 ± 11.01
- effect on thermal hyperalgesia compared to vehicle or post injury baseline ([2]; gabapentin (30 mg) intrathecal): significant efficacy

Compound: CN1CC[C@]23c4c5ccc(O)c4O[C@H]2[C@@H](O)C=C[C@H]3[C@H]1C5 [morphine, reference compound]
- Paw Withdrawal Latency (Sec ± SEM) (male Sprague Dawley rats [3]; RVM 60 ng/0.5μl with pretreatment (−20min) of naloxone (subcutaneous; 10mg/kg)): 18.70** Sec
- effect on thermal hyperalgesia compared to vehicle or post injury baseline ([2]; gabapentin (30 mg) intrathecal): significant efficacy

Compound: H-Tyr^1-DNle^2-Gly^3-Trp^4-Nle^5-Asp^6-Phe^7-NH2 [RSA 504]
- paw withdrawal latencies in sham animals [4]: significantly increased
- attenuation of mechanical hypersensitivity compared to vehicle ([1]; 3 μg/5μL intrathecal): No significance
- attenuation of mechanical hypersensitivity compared to post-injury baseline ([1]; 3 μg/5μL intrathecal, 15, 30 and 45 min post administration): Significant attenuation
- AUC, paw withdrawal threshold (mechanical) ([1]; 3 μg/5μL intrathecal): 32.53 ± 4.39
- attenuation of mechanical hypersensitivity compared to vehicle ([1]; 10 μg/5μL and 30 μg/5μL intrathecal (RSA 504: 30 min; RSA 601: all time points)): significant attenuation
- AUC, paw withdrawal threshold (mechanical) ([1]; 10 μg/5μL intrathecal (morphine 10 μg)): 39.38 ± 3.17
- AUC, paw withdrawal threshold (mechanical) [1, 9]: 44.80 ± 4.93
- A50, antiallodynic dose response curve ([1]; intrathecal, peak effect 30 min, day 7 after SNL, von Frey): 4.67 μg/5μL
- Ki (μ opioid receptor): 27 nM
- EC50 ([5]; read-out: EC50 in GTP-γ-S binding assay at hDOR): 5.5 nM
- Emax in GTP-γ-S binding assay at hDOR [5]: 81 nM
- Paw Withdrawal Latency (Sec ± SEM) (male Sprague Dawley rats [3]; RVM 60 ng/0.5μl with pre-administration (−10min) of CCK-8sulf (RVM; 30 ng/0.5 μL)): 22.35^† Sec
- effect on CCK-8 induced thermal hypersensitivity (male Sprague Dawley rats [3]; RVM administration, effect not significantly attenuated by naloxone): reversed the CCK-8 hypersensitivity
- attenuation of thermal hyperalgesia compared to vehicle ([2]; 1 μg/5μL intrathecal): did not produce a significant effect
- attenuation of thermal hyperalgesia compared to vehicle and post-injury baseline ([2]; 10 μg/5μL and 30 μg/5μL intrathecal, 30 min time point): significantly attenuated
- AUC, paw withdrawal latency (thermal) ([2]; 10 μg/5μL intrathecal): 83.61 ± 6.40
- AUC, paw withdrawal latency (thermal) ([2]; 30 μg/5μL intrathecal): 111.10 ± 7.97
- A50, antihyperalgesic dose response curve ([2]; intrathecal, peak effect 30 min, day 7 after SNL): 6.09 μg/5μL
- EC50 ([6]; read-out: EC50 in GTP-γ-S binding assay at MOR): 0.47 nM
- Emax in GTP-γ-S binding assay at MOR [6]: 110 nM
- motor impairment or sedation on the rotarod (male Sprague Dawley rats [7]): did not result in motor impairment
- Ki (CCK-2 receptor): 16 nM
- antinociceptive tolerance (day 7 A50 compared to day one) ([8]; intrathecal administration over 7 days): not significantly different
- A50, reconstructed antihyperalgesic dose response curve, day 7 ([8]; intrathecal, 30 min, day 7 after 30 μg/5μL/day for 6 days (14 days after SNL)): 6.45 μg/5μL
- A50, antihyperalgesic dose response curve, day one ([8]; intrathecal, 30 min, treatment day 1 (7 days after SNL)): 5.89 μg/5μL
- in vitro activity in the MVD for delta opioid receptor activity (delta opioid receptor): 23 nM
- Ki (CCK-1 receptor): 11.2 nM
- Ki (δ opioid receptor): 23 nM
- in vitro activity in GPI for mu opioid receptor activity (mu opioid receptor): 210 nM
